Laboratory results published in ChEMBL document CHEMBL5705890, “Antitumor activity of an allosteric inhibitor of centromere-associated protein-E” (Proc Natl Acad Sci U S A, 2010).

Legend:
Assay type in all cases: functional
K562 = assay: Anticancer activity against human K562 cells assessed as cell growth inhibition measured after 72 hrs by DAPI staining based analysis
NCI-H292 = assay: Anticancer activity against human NCI-H292 cells assessed as cell doubling measured for 72 hrs by DAPI staining based analysis
SK-MEL-28 = assay: Anticancer activity against human SK-MEL-28 cells assessed as cell doubling measured for 72 hrs by DAPI staining based analysis
A-375 = assay: Anticancer activity against human A-375 cells assessed as cell growth inhibition measured after 72 hrs by DAPI staining based analysis
In short: (§1)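 Cells were seeded and, after 24 h, DNA content was read as T0. Cells were then exposed to varying drug concentrations for a further 72 h (T72). Fixed cells were DAPI-stained and DNA content measured by automated imaging. T72 values were normalized to T0. GI50 is the concentration giving 50% growth inhibition between T0 and Ymax, obtained by curve fitting.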

Raji = assay: Anticancer activity against human Raji cells assessed as cell growth inhibition measured after 72 hrs by DAPI staining based analysis
PC-3 = assay: Anticancer activity against human PC-3 cells assessed as cell growth inhibition measured after 72 hrs by DAPI staining based analysis
[1] = Antitumor activity against human MV-522 cells in xenograft model assessed as difference between median time to endpoint time of treated versus control group at 125 mg/kg
SK-OV-3 = assay: Antitumor activity against human SK-OV-3 cells in xenograft model assessed as difference between median time to endpoint time of treated versus control group at 125 mg/kg
[2] = Anticancer activity against human COLO-704 cells assessed as cell growth inhibition measured after 72 hrs by DAPI staining based analysis
In short: (§2)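 Cells seeded, DAPI-stained DNA content of fixed cells read by imaging 24 h after seeding (T0), and again after a further 72 h exposure to a range of drug concentrations (T72). T72 values were normalized to T0. Curve fits gave the concentration producing 50% growth inhibition relative to T0 and Ymax (GI50).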

AGS = assay: Anticancer activity against human AGS cells assessed as cell growth inhibition measured after 72 hrs by DAPI staining based analysis; in short: as §1
HCC70 = assay: Anticancer activity against human HCC70 cells assessed as cell growth inhibition measured after 72 hrs by DAPI staining based analysis
A-431 = assay: Anticancer activity against human A-431 cells assessed as cell growth inhibition measured after 72 hrs by DAPI staining based analysis; in short: as §1
[3] = Anticancer activity against human BC1 cells assessed as cell doubling measured for 72 hrs by DAPI staining based analysis
MDA-MB-175-VII = assay: Anticancer activity against human MDA-MB-175-VII cells assessed as cell doubling measured for 72 hrs by DAPI staining based analysis
LNCaP = assay: Anticancer activity against human LNCaP cells assessed as cell doubling measured for 72 hrs by DAPI staining based analysis
NCI-H146 = assay: Anticancer activity against human NCI-H146 cells assessed as cell doubling measured for 72 hrs by DAPI staining based analysis
SW780 = assay: Anticancer activity against human SW780 cells assessed as cell growth inhibition measured after 72 hrs by DAPI staining based analysis
SCC-9 = assay: Anticancer activity against human SCC-9 cells assessed as cell doubling measured for 72 hrs by DAPI staining based analysis
NCI-H508 = assay: Anticancer activity against human NCI-H508 cells assessed as cell doubling measured for 72 hrs by DAPI staining based analysis
G-402 = assay: Anticancer activity against human G-402 cells assessed as cell doubling measured for 72 hrs by DAPI staining based analysis
RL95-2 = assay: Anticancer activity against human RL95-2 cells assessed as cell doubling measured for 72 hrs by DAPI staining based analysis
MDA-MB-453 = assay: Anticancer activity against human MDA-MB-453 cells assessed as cell doubling measured for 72 hrs by DAPI staining based analysis
ACHN = assay: Anticancer activity against human ACHN cells assessed as cell growth inhibition measured after 72 hrs by DAPI staining based analysis; in short: as §1
[4] = Anticancer activity against human TE 381.T cells assessed as cell doubling measured for 72 hrs by DAPI staining based analysis
BeWo = assay: Anticancer activity against human BeWo cells assessed as cell growth inhibition measured after 72 hrs by DAPI staining based analysis
In short: (§3)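 Cells were seeded, and DNA content at 24 h after seeding (T0) was read by imaging of fixed, DAPI-stained cells. Cells were then exposed to a range of drug concentrations for a further 72 h (T72) and DNA content was read again. T72 values were normalized to T0, and GI50 was taken from curve fits as the concentration giving 50% growth inhibition relative to T0 and Ymax.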

NCI-H358 = assay: Anticancer activity against human NCI-H358 cells assessed as cell doubling measured for 72 hrs by DAPI staining based analysis
MX1 = assay: Anticancer activity against human MX1 cells assessed as cell doubling measured for 72 hrs by DAPI staining based analysis
COLO-320-HSR = assay: Anticancer activity against human COLO 320HSR cells assessed as cell growth inhibition measured after 72 hrs by DAPI staining based analysis; in short: as §3
OVCAR-3 = assay: Anticancer activity against human OVCAR-3 cells assessed as cell doubling measured for 72 hrs by DAPI staining based analysis
HT-3 = assay: Anticancer activity against human HT-3 cells assessed as cell doubling measured for 72 hrs by DAPI staining based analysis
SJRH30 = assay: Anticancer activity against human SJRH30 cells assessed as cell doubling measured for 72 hrs by DAPI staining based analysis
Caov-3 cell line = assay: Anticancer activity against human Caov-3 cells assessed as cell growth inhibition measured after 72 hrs by DAPI staining based analysis; in short: as §2
SCaBER = assay: Anticancer activity against human SCaBER cells assessed as cell growth inhibition measured after 72 hrs by DAPI staining based analysis
SNB-19 = assay: Anticancer activity against human SNB-19 cells assessed as cell growth inhibition measured after 72 hrs by DAPI staining based analysis
CAL-54 = assay: Anticancer activity against human CAL-54 cells assessed as cell growth inhibition measured after 72 hrs by DAPI staining based analysis; in short: as §3
BC-3 = assay: Anticancer activity against human BC-3 cells assessed as cell doubling measured for 72 hrs by DAPI staining based analysis
NCI-H460 = assay: Antitumor activity against human NCI-H460 cells in xenograft model assessed as difference between median time to endpoint time of treated versus control group at 125 mg/kg
NCI-H82 = assay: Anticancer activity against human NCI-H82 cells assessed as cell doubling measured for 72 hrs by DAPI staining based analysis
[5] = Anticancer activity against human KHOS-240S cells assessed as cell doubling measured for 72 hrs by DAPI staining based analysis
MCF7 = assay: Antitumor activity against human MCF7 cells in xenograft model assessed as difference between median time to endpoint time of treated versus control group at 125 mg/kg

GI50 (K562): 25 nM
GI50 (A-375): 26 nM
GI50 (Raji): 41 nM
GI50 (PC-3): 28 nM
GI50 (AGS): 29 nM
GI50 (A-431): 21 nM
GI50 (SW780): 30 nM
GI50 (ACHN): 61 nM
GI50 (COLO-320-HSR): 153 nM
SMILES: CC(C)Oc1ccc(C(=O)N[C@H](CNC(=O)CN(C)C)Cc2ccc(-c3cn4cccc([C@H](C)O)c4n3)cc2)cc1Cl [GSK-923295A]
Activity (NCI-H292): 2.2
Activity (SK-MEL-28): 2.43
Time [1]: 26.3 days
Time (SK-OV-3): >95 days
GI50 [2]: 69 nM
GI50 (HCC70): 24 nM
Activity [3]: 3.65
Activity (MDA-MB-175-VII): 1.15
Activity (LNCaP): 1.4
Activity (NCI-H146): 1.2
Activity (SCC-9): 1.95
Activity (NCI-H508): 3.01
Activity (G-402): 1.76
Activity (RL95-2): 2.48
Activity (MDA-MB-453): 2.26
Activity [4]: 1.92
GI50 (BeWo): 26 nM
Activity (NCI-H358): 2.07
Activity (MX1): 2.99
Activity (OVCAR-3): 1.56
Activity (HT-3): 1.95
Activity (SJRH30): 2.12
GI50 (Caov-3 cell line): 33 nM
GI50 (SCaBER): 54 nM
GI50 (SNB-19): 28 nM
GI50 (CAL-54): 49 nM
Activity (BC-3): 2.65
Time (NCI-H460): 37.2 days
Activity (NCI-H82): 2
Activity [5]: 2.44
Time (MCF7): 15.8 days
